According to ChEMBL document CHEMBL5523690, “Synergistic effect of tryptamine-urea derivatives to overcome the chromosomally-mediated colistin resistance in Klebsiella pneumoniae” (Bioorg Med Chem, 2024):

What was measured:
Escherichia coli [1] = assay: Colistin adjuvant activity against colistin-resistant Escherichia coli A50 assessed as colistin MIC by measuring potentiation fold incubated for 24 hrs under aerobic condition by two fold serial dilution method relative to colistin alone; type: functional
Erythrocyte [2] = assay: Hemolytic activity in sheep RBC assessed as hemolysis at 25 uM measured after 1 hr by fluorescence microscopic analysis; type: toxicity, cell-based, Ovis aries
How it was run: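 Sheep erythrocytes, PBS-washed, were treated at 5% (v/v) with compound (25–800 µM) in 5% (v/v) DMSO for 1 h at 37 °C, shaking at 100 rpm. Controls were 0.5% Triton X-100 (positive) and PBS (negative). After centrifugation at 1000 g, 4 °C, hemolysis was assessed visually and by absorbance (750–600 nm) as percent RBC survival. Triplicate.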

Klebsiella pneumoniae [3] = assay: Antibacterial activity against chromosomally-mediated resistant Klebsiella pneumoniae BA03057 assessed as inhibition of visible bacterial growth measured after 20 hrs under aerobic condition by two fold serial dilution assay; type: functional
Escherichia coli [4] = assay: Antibacterial activity against colistin resistant Escherichia coli NTCC 13846 harboring mcr-1 gene assessed as inhibition of visible bacterial growth measured after 20 hrs under aerobic condition by two fold serial dilution assay; type: functional
Escherichia coli [5] = assay: Colistin adjuvant activity against colistin-resistant Escherichia coli A50 assessed as antibacterial effect by measuring colistin MIC incubated for 24 hrs under aerobic condition by two fold serial dilution method; type: functional
Pseudomonas aeruginosa [6] = assay: Antibacterial activity against chromosomally-mediated colistin resistant Pseudomonas aeruginosa 1002 assessed as inhibition of visible bacterial growth measured after 20 hrs under aerobic condition by two fold serial dilution assay; type: functional
Pseudomonas aeruginosa [7] = assay: Antibacterial activity against chromosomally-mediated colistin resistant Pseudomonas aeruginosa 10039 assessed as inhibition of visible bacterial growth measured after 20 hrs under aerobic condition by two fold serial dilution assay; type: functional
Klebsiella pneumoniae [8] = assay: Antibacterial activity against Klebsiella pneumoniae ATCC700603 assessed as inhibition of visible bacterial growth measured after 20 hrs under aerobic condition by two fold serial dilution assay; type: functional
How it was run: (§1)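 Broth microdilution following EUCAST. Compound was tested at final well concentrations of 0.25–128 µg/mL against 5.10^5 CFU/mL inoculum, incubated 20 h at 37 °C aerobically. MIC was taken as the lowest concentration with no visible growth. There were three independent experiments per strain.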

Erythrocyte [9] = assay: Hemolytic activity in sheep RBC assessed as RBC deformation at 25 uM measured after 1 hr in presence of colistin by fluorescence microscopic analysis; type: toxicity, cell-based, Ovis aries
How it was run: (§2)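 PBS-washed sheep erythrocytes were exposed to compound in PBS at 25–800 µM, or 25 µM plus colistin 1 µg/mL. Each reaction held 5% (v/v) RBCs and 5% (v/v) DMSO, incubated 1 h at 37 °C with 100 rpm agitation, then centrifuged at 1000 g, 4 °C. Cell shape was examined by optical microscopy. Triplicates.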

[10] = Hemolytic activity in sheep RBC assessed as survival rate at 25 uM measured after 1 hr in presence of colistin by fluorescence microscopic analysis relative to control; type: toxicity, cell-based, Ovis aries, Erythrocyte; conditions: sheep red blood cells (erythrocytes), read-out: Survival
How it was run: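 Washed sheep erythrocytes in PBS, 5% (v/v) final with 5% (v/v) DMSO, given 25 µM agent plus colistin 1 µg/mL; 1 h at 37 °C, shaking 100 rpm; Triton X-100 0.5% positive and PBS negative controls; cells spun off at 1000 g, 4 °C; absorbance (750–600 nm) read as % RBC survival; triplicate; shape checked by optical microscopy.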

Erythrocyte [11] = assay: Hemolytic activity in sheep RBC assessed as RBC deformation at 800 uM measured after 1 hr by fluorescence microscopic analysis; type: toxicity, cell-based, Ovis aries; how it was run: as §2
Klebsiella pneumoniae [12] = assay: Colistin adjuvant activity against colistin-resistant Klebsiella pneumoniae BA03057 assessed as antibacterial effect by measuring colistin MIC incubated for 24 hrs under aerobic condition by two fold serial dilution method; type: functional
Escherichia coli [13] = assay: Antibacterial activity against colistin resistant Escherichia coli A50 harboring mcr-1 gene assessed as inhibition of visible bacterial growth measured after 20 hrs under aerobic condition by two fold serial dilution assay; type: functional
Escherichia coli [14] = assay: Antibacterial activity against Escherichia coli ATCC25922 assessed as inhibition of visible bacterial growth measured after 20 hrs under aerobic condition by two fold serial dilution assay; type: functional; how it was run: as §1
Klebsiella pneumoniae [15] = assay: Synergistic antibacterial activity against Klebsiella pneumoniae BA03057 assessed as fractional inhibitory concentration index incubated for 24 hrs under aerobic condition in presence of colistin by checkerboard assay; type: functional
How it was run: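 Checkerboard against KP BA03057 at 5.10^5 CFU/mL. Colistin was two-fold diluted 0–64 µg/mL across compound two-fold diluted 0–100 µM. Plates were incubated 24 h at 37 °C aerobically and absorbance read at 600 nm. FICI = MIC(compound, combined)/MIC(compound alone) + MIC(colistin, combined)/MIC(colistin alone), with synergy at FICI < 0.5. Plates were run in duplicate.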

Pseudomonas aeruginosa [16] = assay: Antibacterial activity against Pseudomonas aeruginosa ATCC27853 assessed as inhibition of visible bacterial growth measured after 20 hrs under aerobic condition by two fold serial dilution assay; type: functional; how it was run: as §1
Pseudomonas aeruginosa [17] = assay: Antibacterial activity against chromosomally-mediated colistin resistant Pseudomonas aeruginosa 15080 assessed as inhibition of visible bacterial growth measured after 20 hrs under aerobic condition by two fold serial dilution assay; type: functional
Erythrocyte [18] = assay: Hemolytic activity in sheep RBC assessed as hemolysis at 1600 uM measured after 1 hr by fluorescence microscopic analysis; type: toxicity, cell-based, Ovis aries

O=C(NCCc1c[nH]c2ccccc12)Nc1cccc(F)c1
fold change (FC) (Escherichia coli [1]): 0.5
Activity (Erythrocyte [2]): Non-Toxic
MIC (Klebsiella pneumoniae [3]): > 128 µg/mL
MIC (Escherichia coli [4]): > 128 µg/mL
MIC (Escherichia coli [5]): 4 µg/mL
MIC (Pseudomonas aeruginosa [6]): > 128 µg/mL
MIC (Pseudomonas aeruginosa [7]): > 128 µg/mL
MIC (Klebsiella pneumoniae [8]): > 128 µg/mL
Activity (Erythrocyte [9]): Non-Toxic
viability at 1 h, 25 µM [10]: 96%
Activity (Erythrocyte [11]): Non-Toxic
MIC (Klebsiella pneumoniae [12]): 1 µg/mL
MIC (Escherichia coli [13]): > 128 µg/mL
MIC (Escherichia coli [14]): > 128 µg/mL
fractional inhibitory concentration index (FICI) (Klebsiella pneumoniae [15]): 0.073
MIC (Pseudomonas aeruginosa [16]): > 128 µg/mL
MIC (Pseudomonas aeruginosa [17]): > 128 µg/mL
Activity (Erythrocyte [18]): Non-Toxic
